Experimental data taken from ChEMBL document CHEMBL1151226, “New bioactive prenylflavonoids and dibenzocycloheptene derivative from roots of Dendrolobium lanceolatum” (J Nat Prod, 2004).
Converted amounts (≈) assume the structure as drawn. The source made the active and inactive calls. The rule behind the calls is not given here.

Experiments:
[1] = tested on: Mycobacterium tuberculosis; experiment: Antimycobacterial activity against Mycobacterium tuberculosis H37Ra by alamar blue assay; assay type: functional
Outline: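 M. tuberculosis H37Ra tested in the Microplate Alamar Blue Assay (MABA). Isoniazid and kanamycin sulfate were the reference drugs.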

[2] = tested on: NCI-H187; experiment: Cytotoxicity against human NCI-H187 cells at 20 ug/ml; assay type: functional, cell-based
[3] = tested on: KB; experiment: Cytotoxicity against human KB cells at 20 ug/ml; assay type: functional, cell-based
[4] = tested on: BC; experiment: Cytotoxicity against human BC cells at 20 ug/ml; assay type: functional, cell-based
[5] = tested on: Plasmodium falciparum; experiment: Antiplasmodial activity against multidrug-resistant Plasmodium falciparum K1 at 20 ug/ml as [3H]hypoxanthine uptake; assay type: functional, organism-based
[6] = tested on: KB; experiment: Cytotoxicity against human KB cells; assay type: functional, cell-based
Outline: (§1)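 Human epidermoid carcinoma (KB) and human breast cancer (BC) cell lines assessed by a colorimetric cytotoxicity method following Skehan and co-workers. Ellipticine was the reference substance.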

[7] = tested on: NCI-H187; experiment: Cytotoxicity against human NCI-H187 cells; assay type: functional, cell-based
Outline: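 Human small cell lung cancer NCI-H187 cell line, assayed by the colorimetric method of Skehan and co-workers. Ellipticine served as the reference substance.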

[8] = Cytotoxicity against human BC cells; assay type: functional, cell-based; outline: as §1
[9] = tested on: Plasmodium falciparum; experiment: Antiplasmodial activity against multidrug-resistant Plasmodium falciparum K1 as [3H]hypoxanthine uptake; assay type: functional, organism-based
Outline: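 P. falciparum K1 (multidrug-resistant) maintained in culture by the Trager–Jensen method. Microculture radioisotope technique, with growth read as in vitro [3H]-hypoxanthine uptake by the parasites. IC50 is the concentration giving 50% reduction in parasite growth. Artemisinin was the reference standard.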

| Compound | MIC [1] [µg/mL] | Activity [2] | Activity [3] | Activity [4] | Activity [5] | IC50 [6] [µg/mL] | IC50 [7] [µg/mL] | IC50 [8] [µg/mL] | IC50 [9] [µg/mL] |
| --- | --- | --- | --- | --- | --- | --- | --- | --- | --- |
| NC[C@H]1O[C@H](O[C@H]2[C@H](O)[C@@H](O[C@H]3O[C@H](CO)[C@@H](O)[C@H](N)[C@H]3O)[C@H](N)C[C@@H]2N)[C@H](O)[C@@H](O)[C@@H]1O.O=S(=O)(O)O [KANAMYCIN SULFATE] | 2 | – | – | – | – | – | – | – | – |
| CC1(C)C=Cc2c(ccc3c2O[C@H](c2ccc(O)cc2)CC3)O1 | 25 (≈ 81.1 µM) | inactive | inactive | inactive | inactive | – | – | – | – |
| Cc1c2ccncc2c(C)c2c1[nH]c1ccccc12 [ELLIPTECINE] | – | – | – | – | – | 0.4 (≈ 1.62 µM) | 0.4 (≈ 1.62 µM) | 0.4 (≈ 1.62 µM) | – |
| CC(C)=CCc1c([C@@H]2CC(=O)c3c(O)cc(O)c(CC=C(C)C)c3O2)cc2c(c1O)OC(C)(C)C=C2 | 6.3 (≈ 12.8 µM) | – | – | – | – | 1.2 (≈ 2.45 µM) | 0.6 (≈ 1.22 µM) | 1.7 (≈ 3.47 µM) | 2.6 (≈ 5.3 µM) |
| COc1cc2c(cc1O)-c1cc(O)c(OC)c(OC)c1C=CC2 | 50 (≈ 159 µM) | inactive | inactive | inactive | inactive | – | – | – | – |
| C[C@@H]1CC[C@H]2[C@@H](C)C(=O)O[C@@H]3O[C@@]4(C)CC[C@@H]1[C@]32OO4 [ARTEMISININ] | – | – | – | – | – | – | – | – | 0.001 (≈ 0.00354 µM) |
| COc1cc2c(c(CC=C(C)C)c1O)O[C@H](c1ccc(O)c(O)c1CC=C(C)C)CC2 | 25 (≈ 58.9 µM) | inactive | inactive | inactive | – | – | – | – | 3.1 (≈ 7.3 µM) |
| NNC(=O)c1ccncc1 [ISONIAZID] | 0.04 (≈ 0.292 µM) | – | – | – | – | – | – | – | – |
| COc1ccc([C@@H]2CC(=O)c3c(O)cc(O)c(CC=C(C)C)c3O2)c(CC=C(C)C)c1O | 12.5 (≈ 28.5 µM) | – | inactive | inactive | – | – | 8.1 (≈ 18.5 µM) | – | 3.3 (≈ 7.53 µM) |
